HSV replic up – HSV replication enhancement. HSV replication augmentation in cells, fold increase. maximum fold increase. 220,000 compounds, 0.005% hits; in the data active = maximum fold increase above about 1.5; inconclusive = no clear call, values can overlap the other calls; tested in PC3 cells
STAT1 act – STAT1 signaling activation. NIH 3T3 STAT1-luciferase reporter, IFN-gamma, luminescence; 100% = IFN-gamma alone, no compound. activation (% of control), % at 5.5 µM. 200,000 compounds, 2.6% hits. AID 932;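 active = activation above the screen-wide mean activation plus 3 SD, cut at about 130% in these data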;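 also: raw ratio to IFN-gamma control signal so 100% means no change and 0% no light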
STAT1 inh – STAT1 signaling inhibition; 200,000 compounds, 0.35% hits; inhibition, % at 5.5 µM; AID 920; NIH 3T3 STAT1-luciferase reporter, IFN-gamma, luminescence;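 active = inhibition above a set limit, the mean inhibition across all tested compounds plus 3 SD, cut at about 34% in these data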;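 also: 0% = IFN-gamma with DMSO and 100% = IFN-gamma with 300 µM nifuroxazide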
STAT3 activator – increases IL-6 driven STAT3 reporter signal. 190,000 compounds, 0.91% hits. AID 871. activation (% of control), % at 5.6 µM. U3A cells, IL-6 STAT3-luciferase reporter, luminescence; 100% = signal with IL-6 EC80 alone;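 active = activation above the screen-wide mean of compound activation plus 3 SD, cut at about 130% in these data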;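 also: 0% = background luminescence of wells with medium and substrate only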
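Test system: STAT3-luciferase reporter U3A cells; Detection: reporter luminescence signal; Times: 1 h compound pre-exposure, 6 h IL-6 stimulation, 37 °C; Benchmarks: IL-6-only high control; Also added: IL-6 stimulus at 33 ng/mL final.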
STAT3 blocker – reduces IL-6 driven STAT3 reporter signal; 190,000 compounds, 0.89% hits; inhibition, % at 5.5 µM; U3A cells, IL-6 STAT3-luciferase reporter, luminescence; host cell line lacks STAT1;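 active = inhibition above the mean inhibition across all screened compounds plus 3 SD, cut at about 44% in these data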;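 also: 0% = DMSO only wells and 100% = 100 µM nifuroxazide control wells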
Cl transport mod – modulators of human KCC2 chloride dependent transport | 190,000 compounds, 2.2% hits | Q9H2X9 | KCC2 cells, thallium flux FluoZin-2 fluorescence | B-score of Tl+ flux slope (higher = more flux/activation; lower = inhibition) at 10 µM;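 active = thallium flux slope and its plate-corrected score both differing from the plate sample mean at a set confidence after two filtering rounds, in either direction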;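 also: slope of fluorescence scaled to starting intensity during 10 to 20 s after thallium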
STAT1 act conf – STAT1 activation, confirmation assay; shares compounds with STAT1 act; NIH 3T3 STAT1-luciferase reporter, IFN-gamma potentiation, luminescence; 100% = IFN-gamma EC80 alone, no compound; activation (% of control), % at 5.7 µM; 1,200 compounds, 97% hits; AID 1262;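 active = activation above a set limit carried over from the earlier primary STAT1 screen, cut at about 140% in these data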;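 also: simple ratio to median IFN-gamma plus DMSO wells so 0% means no light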
NFkB act STAT1ct – counter-screen for STAT1 activators: NF-kappaB activation. shares compounds with STAT1 act. HEK293T NF-kB luciferase reporter, TNF-alpha stimulated, luminescence; 100% = TNF-alpha with vehicle only. 1,200 compounds, 43% hits. activation (% of control), % at 5.7 µM;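 active = activation above the mean of solvent-only control wells plus 3 SD, set per campaign, cut at about 130% in these data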;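 also: TNF-alpha given at a submaximal dose yielding about 80% of full reporter signal; values are well signal over median control so 100% means no change and 0% no light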
STAT3 act STAT1c – activates human STAT3, counter-screen to STAT1 activators | shares compounds with STAT1 act | U3A cells STAT3-luciferase reporter, IL-6, luminescence; cells lack STAT1; 100 = IL-6 alone, no compound effect | activation (% of control), % at 5.7 µM | 1,200 compounds, 46% hits | AID 1316;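 active = activation above the solvent-only control well mean plus 3 SD, set per plate batch, cut at about 110% in these data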;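 also: 0% = no luminescence and 100% = median IL-6 plus DMSO wells; higher means more STAT3 reporter activation so hits are non-selective activators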
* marks the source's active call; other numbers are inactive results; i = inactive; ? = inconclusive; · = no result shown. Hits are enriched below; roughly 5.5% of the tested compounds scored in any of these assays.

SMILES	HSV replic up	STAT1 act	STAT1 inh	STAT3 activator	STAT3 blocker	Cl transport mod	STAT1 act conf	NFkB act STAT1ct	STAT3 act STAT1c
Cc1c(C(=O)NCC2CCCO2)oc2ccc3c(c12)C(=O)CC(C)(C)O3 (centres undefined)	i	155*	-61	85	21	·	209*	122	126*
COC(=O)c1c(NC(=O)Cc2ccccc2)sc(C)c1C	i	102	-2	104	-1	-0.49	·	·	·
c1csc(C2=NNC(=NC3CCCCC3)SC2)c1	i	155*	-58	107	1	0.052	168*	119	109
Cc1cccc(-c2nc(C#N)c(NC3CCCCC3)o2)c1	i	156*	-62	108	-9	·	174*	132	118*
Cc1ccc(CNc2ccc3c(c2)ncn3C(C)(C)C)cc1	i	167*	-76	110	-2	-0.95	198*	135*	128*
COc1ccc(-c2[nH]ncc2C=O)cc1	i	102	-3	103	-2	-0.21	·	·	·
CCn1c(O)c(C=Nc2ccccc2)sc1=S	i	176*	-84	100	11	-0.032	206*	139*	111*
Cc1ccc(C(=O)Nc2ccc(SC(F)F)cc2)s1	i	173*	-80	102	0	-0.013	205*	141*	98
CCOC(=O)c1cnc(SCc2ccccc2)nc1N	i	158*	-69	96	6	-0.89	212*	135*	109
Cc1occc1C(=O)NNC(=O)Nc1ccc(F)cc1F	i	103	-4	95	2	-0.51	·	·	·
Cc1ccc(Nc2nc(C3CC3)cs2)cc1	·	151*	-54	94	8	-0.58	228*	117	94
COC(=O)c1sccc1N(C)S(C)(=O)=O	i	96	3	104	0	-0.25	·	·	·
Cc1nc2nc(-c3ccccc3)cn2nc1C	i	122	-26	103	0	0.58	·	·	·
Cc1cccc2nc(COc3ccc(-c4ccccc4)cc3)cn12	i	163*	-70	88	20	-0.47	168*	110	115*
c1ccc2[nH]c(CSc3nc4ccccc4s3)nc2c1	i	90	11	94	11	-2.1	·	·	·
COc1cc(/C=C2\SC(=S)N(NS(=O)(=O)c3ccccc3)C2=O)ccc1O	?	·	·	·	·	-3.2	·	·	·
Cc1ccc(C2=NN(S(C)(=O)=O)C(c3ccc4nccnc4c3)C2)cc1 (centres undefined)	i	123	-22	103	-6	0.0054	·	·	·
Cc1ccc(NC(=O)Nc2ccc(Cl)cn2)cc1	i	172*	-80	94	18	1	171*	130	99
CCOC(=O)c1ccc(NC(=O)c2cnccn2)cc1	i	119	-20	89	15	-0.91	·	·	·
O=C(c1cc(-c2ccc3c(c2)OCO3)on1)N1CCN(c2ccccc2)CC1	i	126	-28	111	-10	0.0006	·	·	·
COc1ccc2nc(SCC(C)=O)c(C#N)cc2c1	?	190*	-101	102	1	-0.98	312*	139*	93
COc1cc(SC)ccc1C(=O)Nc1ncc(Cl)cc1Cl	i	151*	-55	88	19	0.73	174*	125	94
O=C(NCCc1cccs1)c1ccc(Cl)c(Cl)c1	i	159*	-62	98	3	-1.8	164*	130	107
CCSc1ncc(/C=N/Nc2ccc([N+](=O)[O-])cc2)n1C	i	162*	-68	100	6	1.1	196*	149*	102
Cc1cc(C)n2cc(COc3ccc4ccccc4c3)nc2n1	i	176*	-86	90	15	-1.5	214*	127	117*
SMILES	HSV replic up	STAT1 act	STAT1 inh	STAT3 activator	STAT3 blocker	Cl transport mod	STAT1 act conf	NFkB act STAT1ct	STAT3 act STAT1c
CCOC(=O)N1CCC(NC(=O)CCC(=O)N2CCOc3ccc(Cl)cc32)CC1	i	101	-3	97	5	0.12	·	·	·
Nc1ncn(-c2ncc(C(F)(F)F)cc2Cl)n1	i	104	-7	90	15	1.2	·	·	·
Cc1nc(-c2ccc(NC(=O)c3ccccc3Br)cc2)cs1	i	151*	-57	96	4	-2.1	174*	129	102
O=c1c(Br)c(Br)cnn1-c1ccccc1	i	177*	-88	83	25	-2.7	118	120	91
CC1=C(C(=O)Nc2ccccc2C(F)(F)F)C(c2ccc(C)s2)NC(=S)N1 (centres undefined)	i	97	3	89	13	1.5	·	·	·
COc1ccc(C(=O)Nc2ccc(-c3nnn(CC(=O)NCc4ccco4)n3)cc2)cc1	i	·	·	·	·	1.9	·	·	·
C=CCSc1nnc2n(-c3ccccc3OC)c(=O)c3c4c(sc3n12)CCC4	i	96	2	97	8	-0.44	·	·	·
CCOC(=O)C1=C(O)C(=O)N(Cc2ccccc2)CC1	i	96	2	93	14	·	·	·	·
O=C(N/N=C/C(Cl)=C/c1ccccc1)c1ccco1	i	156*	-61	94	9	-0.56	186*	134*	109
Cc1c(C(=O)NCC2CCCO2)oc2ccc(S(=O)(=O)N3CCCC3)cc12 (centres undefined)	i	106	-8	94	12	0.64	·	·	·
CC(C)c1nc2sc3c(=O)[nH]c(=S)[nH]c3c2c2c1CCCC2	i	·	·	·	·	-1.5	·	·	·
O=C(CC1Nc2ccccc2NC1=O)NCCc1ccccc1 (centres undefined)	i	109	-9	102	2	-1.3	·	·	·
CCn1c(CNc2ccc(C)cc2)nnc1SCC(N)=O	i	100	-1	100	4	0.22	·	·	·
COc1ccc(OC)c(S(=O)(=O)Nc2cc(C(=O)O)ccc2N2CC3CC(C2)c2cccc(=O)n2C3)c1 (centres undefined)	i	105	-6	99	4	0.23	·	·	·
CC(=O)Nc1ccc(SC(C)C(=O)NC(N)=O)cc1 (centres undefined)	i	104	-4	99	2	-1.4	·	·	·
N#C/C(=C\c1ccc(N2CCOCC2)c([N+](=O)[O-])c1)c1nc2ccccc2[nH]1	i	103	-3	118	-21	-1.1	·	·	·

Screening data as filed in PubChem BioAssay.
